Screening data from PubChem BioAssay.
OX1R antag-1: OX1R (HCRTR1) antagonists, primary screen, fluorescence, CHO/OX1R cells, Fluo-8 calcium, orexin A; Fluo-8 calcium fluorescence; inhibition, % at 5 µM; hit rate 0.43% among 330,000; AID 434989, 2010;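 active = inhibition above its plate's threshold, mean inhibition of all tested compounds on the plate plus 3 SD, cut at about 37% in these data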;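 also: 0% = orexin A challenge wells and 100% = SB-334867-A antagonist wells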
Target sequence (O43613 whole entry, looked up): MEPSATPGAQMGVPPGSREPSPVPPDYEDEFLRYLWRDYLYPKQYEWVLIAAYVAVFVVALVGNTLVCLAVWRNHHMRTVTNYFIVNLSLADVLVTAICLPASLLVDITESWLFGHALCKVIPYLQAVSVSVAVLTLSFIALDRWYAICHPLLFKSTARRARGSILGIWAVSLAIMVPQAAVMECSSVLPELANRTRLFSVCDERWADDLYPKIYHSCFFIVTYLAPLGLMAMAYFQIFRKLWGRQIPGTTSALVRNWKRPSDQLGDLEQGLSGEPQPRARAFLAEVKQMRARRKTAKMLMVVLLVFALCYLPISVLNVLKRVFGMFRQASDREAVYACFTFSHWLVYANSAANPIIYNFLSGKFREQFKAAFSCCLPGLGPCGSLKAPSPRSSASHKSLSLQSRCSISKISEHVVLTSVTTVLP
M1 ag parental: counter-screen for M1 agonists: effect in parental CHO-K1 cells. hit rate 0.48% among 360,000. Fluo-8 calcium fluorescence; scaled to maximal ATP response, vehicle zero. activation, % at 3 µM; in the data active = activation above about 15%;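 also: untransfected CHO-K1 host cells lacking M1 receptor as counterscreen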
CHO-K1 Ca antag: counter-screen for M1 antagonists: effect in parental CHO-K1 cells; inhibition, % at 3 µM; AID 602250; ATP-induced calcium, Fluo-8 fluorescence; hit rate 0.6% among 360,000;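 active = inhibition above a per-plate cutoff, the plate's mean sample inhibition plus 3 SD, cut at about 24% in these data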;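 also: 0% = DMSO plus EC80 ATP and 100% = DMSO alone without ATP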
CHO-K1 Ca PAM: nonselective calcium activators in parental CHO-K1 cells, primary screen, counter-screen for M1 PAM project, cell-based, Fluo-8 calcium fluorescence, full deck, 1536-well; activation, % at 3 µM; hit rate 0.02% among 360,000; ATP EC20; 0% at ATP EC20, 100% at ATP max; AID 602247, 2012;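 active = activation above the run cutoff, the mean activation of all test compounds plus 3 SD, cut at about 40% in these data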;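 also: peak over basal fluorescence ratio in a 140 s read after ATP addition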
CHO parental Ca: ATP-evoked calcium signal inhibitors, parental CHO, primary screen, counter-screen for OX1R antagonist project, cell-based, fluorescence, Fluo-8 calcium dye | inhibition, % at 5.6 µM | parental CHO-K1, ATP-induced calcium, Fluo-8 fluorescence | hit rate 0.63% among 330,000;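 active = inhibition above that plate's mean sample inhibition plus 3 SD, cut at about 26% in these data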;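 also: 0% = ATP-challenged DMSO wells and 100% = DMSO wells without ATP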
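Test system: untransfected parental CHO cell line. Compound: one dose, 5.6 µM nominal. Detection: intracellular calcium via Fluo-8 no-wash fluorescent dye. Measure: % inhibition. Benchmarks: ATP-challenged DMSO wells low, unchallenged DMSO wells high.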
OX1R antag-2: antagonists of human orexin 1 receptor (OX1R). AID 485270, 2010. Orexin/Hypocretin receptor type 1 (Homo sapiens), O43613. inhibition, % at 6.6 µM. OX1R-expressing cells, FRET antagonist read-out. hit rate 1.8% among 330,000; in the data active = inhibition mostly above about 38%, no sharp cut-off; inactive = mostly below about 40%;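 also: 0% = agonist challenge alone and 100% = reference antagonist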
Active calls of the source: *; . = not tested or not shown. An excerpt weighted towards active compounds, which were near 2.9% of everything screened.

SMILES	OX1R antag-1	M1 ag parental	CHO-K1 Ca antag	CHO-K1 Ca PAM	CHO parental Ca	OX1R antag-2
Cc1cccc(NC(=O)CSc2ncnc3sc(C)cc23)c1	-26	1	-16	1	-12	22
Cc1cccc(CSC(Nc2ccc(F)cc2)=C(C#N)C#N)c1	5	13	28*	0	25*	29
O=[N+]([O-])c1cc([N+](=O)[O-])c2nonc2c1Nc1ccc(O)cc1	6	2	-9	23	1	76*
CCN(CC(=O)Nc1ccccc1C(F)(F)F)CC(=O)c1[nH]c(C)c(C(C)=O)c1C	.	4	29*	-13	.	.
COc1ccccc1NC(=O)c1cc(S(=O)(=O)N2CCCC2)cn1C	-3	1	-5	-1	-3	6
CCOC(=O)c1ccc(N2CCN(c3ccccc3F)CC2)c(NC(=O)Nc2cccc(OC)c2)c1	28	6	41*	-5	16	30
COc1ccc(S(=O)(=O)N2CCc3ccccc32)cc1C(=O)NCCc1ccccn1	-20	0	-5	9	-9	11
COc1ccc(CNC(=O)COC(=O)c2cc(C)nc3ccccc23)cc1	-14	2	-21	10	-19	11
CCc1ccc(-c2nc(CSCC(=O)N3CCN(c4ncccn4)CC3)c(C)o2)cc1	-14	0	4	3	14	42*
CCN(C(=O)CSc1nc2ccc([N+](=O)[O-])cc2s1)C1CCS(=O)(=O)C1 (centres undefined)	-5	1	-11	18	-10	68*
CN(C)Cc1c(O)ccc2cc(-c3nc4ccccc4n3C)c(=O)oc12	-12	1	-8	3	7	43*
Nc1cc(C(=O)O)c(Oc2ccc(Cl)cc2Cl)cc1C(=O)O	-10	1	2	22	-1	61*
CCN(CC(=O)Nc1ccccc1C(F)(F)F)C(=O)CCc1nc2sc3c(c2c(=O)[nH]1)CCCC3	-7	1	1	11	-13	42*
Cc1cc(N2CCCC2=O)cc(C)c1S(=O)(=O)NCCOc1ccc(C(C)(C)C)cc1	67*	14	27*	5	41*	70*
COC(=O)c1ccc(OCC(O)CNCC(c2ccc(OC)cc2)N(C)C)c(OC)c1 (centres undefined)	-17	0	7	-18	-11	10
CCOc1ccc(N(CC(=O)NCc2ccc(OC)cc2)S(C)(=O)=O)cc1	-23	0	-2	14	-22	4
Oc1ccccc1-c1cc(-c2cccc(F)c2)n[nH]1	-4	0	10	-4	11	41*
COc1ccc(CCNC(=O)C(=O)NCC2OCCN2S(=O)(=O)c2ccc(OC)cc2)cc1 (centres undefined)	-29	6	-5	14	-9	24
CC(C)(C)NC(=O)NC(=O)COC(=O)c1ccc(OC(F)(F)F)cc1	-23	0	-2	3	-11	-2
O=S(=O)(Cc1ccccc1)NCc1cccnc1	-12	0	-13	7	4	12
Cn1c(=O)c2c(nc(C3CC4C5CCC(C5)C4C3)n2C)n(C)c1=O (centres undefined)	.	0	2	-11	.	.
CC1CCCCC1NC(=O)CN1CCC(NC(=O)C(C)(C)C)CC1 (centres undefined)	.	1	-3	17	.	.
CCCCc1nc(NCCN2CCOCC2)c(C#N)c2c1COC(C)(C)C2	-35	0	25*	-6	-22	15
Cc1cccc(OCC(=O)Nc2c3c(nn2C(C)(C)C)CS(=O)(=O)C3)c1	-5	0	23	4	-2	3
COc1ccc(NS(=O)(=O)c2ccc(Cl)c(C(=O)O)c2)cc1S(=O)(=O)N1CCCCC1	1	0	-16	18	43*	12
SMILES	OX1R antag-1	M1 ag parental	CHO-K1 Ca antag	CHO-K1 Ca PAM	CHO parental Ca	OX1R antag-2
CCc1ccc(Nc2n[n+](-c3ccccc3)c(-c3ccc(N(CC)CC)cc3)s2)cc1	29	14	18	6	45*	25
Cn1cc([N+](=O)[O-])c(C(=O)Nc2ccc(C(=O)N3CCCCC3)cc2)n1	-16	0	-17	19	-10	73*
COc1ccc(NC(=O)CCNS(=O)(=O)c2cccc3nsnc23)c(OC)c1	-16	1	-11	3	-3	73*
Cc1csc(=O)n1CCC(=O)OCC(=O)Nc1ncc(Cl)cc1Cl	-15	1	-12	10	-11	21
COc1ccccc1/C=C/C(=O)Nc1ccc2c(c1)CCC2	-7	0	8	-5	-4	26
COCCNC(=S)N1CCC(C(=O)c2ccc(F)cc2)CC1	.	1	-9	6	.	.
Nc1ccc(C(=O)N2CCN(S(=O)(=O)c3ccc4c(c3)OCCCO4)CC2)cc1[N+](=O)[O-]	-16	8	-4	22	-3	8
O=C1Nc2ccccc2OCc2c1cccc2[N+](=O)[O-]	-8	1	-7	16	1	40*
CC[n+]1c(/C=C2\Sc3ccccc3N2C)ccc2cccc(C)c21	.	19*	31*	8	.	.
O=C(CCc1nnc(C2CCCCC2)o1)N1CCN(c2ccccc2F)CC1	-24	1	-7	9	46*	22
COc1ccc([C@H]2N[C@]3(CCCN(Cc4ccc(Cl)cc4)C3=O)[C@H]3C(=O)N(Cc4ccccc4)C(=O)[C@@H]23)cc1	.	2	-11	6	.	.
COc1cccc(CN2CCN(C(=O)c3cccc(OC)c3)CC2)c1	-15	1	-5	8	-8	-7
CCn1c(C)cs/c1=N\C(=S)Nc1ccccc1C	-15	0	24*	-14	-8	21
COc1cccc(NC(=S)NC(=O)Cc2ccc(Cl)cc2)c1	9	23*	6	23	9	-2
Cc1cccc(NC(=O)CCNS(=O)(=O)c2cccc3nsnc23)c1	-32	0	-21	24	-9	38
O=C(NCC(c1ccco1)N1CCCCC1)c1ccc(S(=O)(=O)Nc2ccccc2)cc1 (centres undefined)	-11	5	-10	4	-10	9
Cc1cccc(C(C)C)c1NC(=O)Cc1ccc(S(=O)(=O)N2CCOCC2)s1	-4	1	5	-15	3	9
O=C1CNCc2[nH]c3ccccc3c2N1c1ccccc1	-29	1	-4	14	-3	21
CCN(CC(=O)Nc1c(F)cccc1F)C(=O)C1Cc2ccccc2CN1S(=O)(=O)CC (centres undefined)	-13	0	5	-18	-10	10
